The species entered for experiment [1] is Rattus norvegicus. Briefly: Progestational activity in estrone-treated ovariectomized rat assessed as effect on uterine epithelial cell height. Type of experiment: functional, organism-based. The essentials: (§1)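 Ovariectomized rats were treated with estrone, alone or combined with test progestin, and compared with vehicle and estrone-only groups. Endpoints were uterine epithelial cell height, vaginal epithelial thickness and mammary alveolar bud proliferation.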

Experiment [2] has as its target T1, Mineralocorticoid receptor (Homo sapiens) (UniProt P08235).
T1 sequence (whole entry): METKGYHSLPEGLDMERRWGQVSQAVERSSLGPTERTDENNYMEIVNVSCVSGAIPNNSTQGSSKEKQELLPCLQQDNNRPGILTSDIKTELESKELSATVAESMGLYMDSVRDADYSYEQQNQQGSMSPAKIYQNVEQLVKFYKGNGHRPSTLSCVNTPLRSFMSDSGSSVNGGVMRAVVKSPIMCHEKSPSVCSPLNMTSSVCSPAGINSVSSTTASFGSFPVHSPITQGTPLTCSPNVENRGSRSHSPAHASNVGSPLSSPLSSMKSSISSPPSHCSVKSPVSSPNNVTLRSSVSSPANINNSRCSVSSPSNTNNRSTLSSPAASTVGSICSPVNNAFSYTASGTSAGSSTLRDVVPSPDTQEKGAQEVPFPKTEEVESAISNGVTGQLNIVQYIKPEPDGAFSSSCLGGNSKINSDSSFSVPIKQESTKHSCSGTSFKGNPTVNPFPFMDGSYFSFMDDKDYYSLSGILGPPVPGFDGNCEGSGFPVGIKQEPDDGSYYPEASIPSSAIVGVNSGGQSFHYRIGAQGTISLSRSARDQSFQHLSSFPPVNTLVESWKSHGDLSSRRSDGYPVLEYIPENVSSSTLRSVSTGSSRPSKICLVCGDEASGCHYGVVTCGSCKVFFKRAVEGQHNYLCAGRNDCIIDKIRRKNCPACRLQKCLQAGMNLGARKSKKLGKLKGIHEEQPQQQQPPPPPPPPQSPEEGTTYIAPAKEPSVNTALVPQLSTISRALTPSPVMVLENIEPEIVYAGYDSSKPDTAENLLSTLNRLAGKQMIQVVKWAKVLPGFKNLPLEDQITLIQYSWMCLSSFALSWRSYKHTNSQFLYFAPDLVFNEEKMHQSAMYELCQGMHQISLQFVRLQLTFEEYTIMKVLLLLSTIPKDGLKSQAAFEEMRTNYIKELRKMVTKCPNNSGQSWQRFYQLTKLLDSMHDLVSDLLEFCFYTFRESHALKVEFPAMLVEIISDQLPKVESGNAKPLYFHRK
Briefly: Antagonist activity at human mineralocorticoid receptor relative to aldosterone. It is filed as functional.

The target in experiment [3] is T2, Androgen receptor (Homo sapiens) (UniProt P10275).
T2 sequence (whole entry): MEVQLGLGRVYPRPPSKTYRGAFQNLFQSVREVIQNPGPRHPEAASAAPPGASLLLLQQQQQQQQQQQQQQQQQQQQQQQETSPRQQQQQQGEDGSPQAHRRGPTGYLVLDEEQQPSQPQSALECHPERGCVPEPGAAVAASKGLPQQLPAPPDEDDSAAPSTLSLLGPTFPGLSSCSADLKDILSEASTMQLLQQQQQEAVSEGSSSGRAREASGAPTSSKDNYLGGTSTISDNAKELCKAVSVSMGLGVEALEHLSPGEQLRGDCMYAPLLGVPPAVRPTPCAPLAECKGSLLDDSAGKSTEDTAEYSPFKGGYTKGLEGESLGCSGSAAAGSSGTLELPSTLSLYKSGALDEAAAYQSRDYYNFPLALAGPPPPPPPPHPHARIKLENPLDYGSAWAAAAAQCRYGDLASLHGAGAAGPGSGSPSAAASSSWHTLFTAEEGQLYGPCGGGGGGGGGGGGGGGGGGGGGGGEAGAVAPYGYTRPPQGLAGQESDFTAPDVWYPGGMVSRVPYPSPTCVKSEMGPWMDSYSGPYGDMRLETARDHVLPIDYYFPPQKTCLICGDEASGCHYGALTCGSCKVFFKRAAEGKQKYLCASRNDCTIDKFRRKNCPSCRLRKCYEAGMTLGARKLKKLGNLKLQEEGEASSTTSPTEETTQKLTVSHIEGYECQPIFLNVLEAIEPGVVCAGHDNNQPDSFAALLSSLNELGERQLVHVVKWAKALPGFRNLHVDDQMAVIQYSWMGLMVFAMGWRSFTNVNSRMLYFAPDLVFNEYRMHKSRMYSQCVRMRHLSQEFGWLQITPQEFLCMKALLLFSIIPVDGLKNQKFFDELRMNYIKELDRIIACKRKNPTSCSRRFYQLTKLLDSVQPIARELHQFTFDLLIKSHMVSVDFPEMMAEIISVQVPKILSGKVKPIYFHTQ
In words: Agonist activity at human androgen receptor relative to dihydrotestosterone. Type of experiment: functional.

The target in experiment [4] is T3, Progesterone receptor (Homo sapiens) (UniProt P06401).
T3 sequence (whole entry): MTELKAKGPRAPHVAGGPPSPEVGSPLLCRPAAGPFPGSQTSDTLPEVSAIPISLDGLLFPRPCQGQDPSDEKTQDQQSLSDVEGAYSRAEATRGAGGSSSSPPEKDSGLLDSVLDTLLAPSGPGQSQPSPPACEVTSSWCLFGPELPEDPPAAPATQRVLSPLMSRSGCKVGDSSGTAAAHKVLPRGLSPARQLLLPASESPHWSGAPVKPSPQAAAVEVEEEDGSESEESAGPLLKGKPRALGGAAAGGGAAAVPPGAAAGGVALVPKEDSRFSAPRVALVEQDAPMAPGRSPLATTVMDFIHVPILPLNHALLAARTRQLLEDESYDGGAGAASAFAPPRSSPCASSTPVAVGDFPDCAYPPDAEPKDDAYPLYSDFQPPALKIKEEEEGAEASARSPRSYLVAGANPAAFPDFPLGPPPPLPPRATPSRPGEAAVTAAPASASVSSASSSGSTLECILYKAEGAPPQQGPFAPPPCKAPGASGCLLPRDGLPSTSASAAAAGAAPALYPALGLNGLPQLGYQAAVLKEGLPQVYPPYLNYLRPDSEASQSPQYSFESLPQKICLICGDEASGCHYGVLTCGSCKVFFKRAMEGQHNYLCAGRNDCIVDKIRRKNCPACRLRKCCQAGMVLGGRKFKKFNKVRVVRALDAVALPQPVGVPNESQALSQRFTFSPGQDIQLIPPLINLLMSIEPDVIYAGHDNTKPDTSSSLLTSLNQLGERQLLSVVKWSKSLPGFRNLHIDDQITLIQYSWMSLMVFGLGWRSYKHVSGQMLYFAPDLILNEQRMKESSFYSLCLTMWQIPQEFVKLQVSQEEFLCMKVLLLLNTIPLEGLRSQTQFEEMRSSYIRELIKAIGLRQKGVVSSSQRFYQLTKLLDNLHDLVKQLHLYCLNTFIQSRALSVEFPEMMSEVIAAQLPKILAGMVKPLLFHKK
Briefly: Agonist activity at human progesterone receptor in human T47D cells assessed as alkaline phosphatase activity relative to progesterone. Type of experiment: functional, cell-based.

The species entered for experiment [5] is Rattus norvegicus. Briefly: Progestational activity in estrone-treated ovariectomized rat assessed as reduction of breast alveolar bud proliferation. Type of experiment: functional, organism-based. In short, it runs like this: as §1
The species named for experiment [6] is Rattus norvegicus. In words: Progestational activity in estrone-treated ovariectomized rat assessed as effect on vaginal epithelial thickness. Type of experiment: functional, organism-based. The essentials:
as §1

A further experiment has as its system Oryctolagus cuniculus. Briefly: Progestational activity in New Zealand white rabbit uterine epithelium at 0.10 mg/kg, po after 3 days by Clauberg-McPhail assay. It is filed as functional, organism-based. Also noted: dose 0.1 mg/kg.

Calls of active or inactive are those of the source. The calls are words filed in the database; no cut-off is given here.

Data on one compound can be found in ChEMBL document CHEMBL1157537 (J Med Chem, 2008).

For `CC1=C[C@@H]([C@@H]2Oc3c(F)cc(F)cc3-c3ccc4c(c32)C(C)=CC(C)(C)N4)CCC1` (stereo in doubt; (-)-5c), the result in the experiment listed under Rattus norvegicus [1], in the experiment filed under Rattus norvegicus [5], in the experiment filed under Rattus norvegicus [6] and in the experiment on Oryctolagus cuniculus was Active. Also, the Efficacy was determined as 93% in experiment [2], 177% in experiment [3] and 55% in experiment [4].
